Structures can show the parent of a compound that is named as a salt. Calls of active or inactive are those of the source.
Key:
Rattus norvegicus [1] = assay: Dopaminergic activity in Sprague-Dawley rat assessed as hyperactivity behavior administered into nucleus caudate-putamen measured up to 25 ug from 30 to 45 mins to persisted up to 3 hrs; assay type: functional, organism-based
Procedure, shortened: (§1)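 Male Sprague-Dawley rats (250 ± 26 g) had guide cannulae implanted for bilateral injection into caudate-putamen and nucleus accumbens, and were used 10–14 days later. Nialamide 100 mg/kg ip was given 2 h before. Drug in N2-bubbled water (minimal DMF if needed), 1–2 µL over 60 s. Hyperactivity was read as photocell counts/5 min, stereotypy was scored, and cannula sites were checked histologically.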

Rattus norvegicus [2] = assay: Dopaminergic activity in Sprague-Dawley rat assessed as stereotyped behavior characterized by continous sniffing up to 25 ug administered into caudate-putamen; assay type: functional, organism-based; procedure, shortened: as §1
Rattus norvegicus [3] = assay: Dopaminergic activity in Sprague-Dawley rat assessed as hyperactivity up to 25 ug administered into caudate-putamen; assay type: functional, organism-based; procedure, shortened: as §1
Rattus norvegicus [4] = assay: Dopaminergic activity in Sprague-Dawley rat assessed as stereotypic behavior administered into caudate-putamen measured up to 25 ug from 5 to 15 mins to persisted up to 3 hrs; assay type: functional, organism-based; procedure, shortened: as §1
Rattus norvegicus [5] = assay: Dopaminergic activity in Sprague-Dawley rat assessed as stereotyped behavior characterized by sniffing and biting at up to 10 mg/kg, sc; assay type: functional, organism-based; parameters: dose 10 mg/kg
Procedure, shortened: (§2)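 Male Sprague-Dawley rats, groups of 10, were dosed sc in distilled water with 0.1% sodium metabisulfite, with solvent controls. Stereotyped sniffing and biting were scored as for intracerebral tests at 21 ± 2 °C between 08:00 and 18:00 h. Dose range runs from the threshold dose to the dose giving maximal response, in mg/kg sc.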

Mus musculus [6] = assay: Dopaminergic activity in albino mouse assessed as stereotyped behavior characterized by sniffing and biting at up to 10 mg/kg, sc; assay type: functional, organism-based; parameters: dose 10 mg/kg
Procedure, shortened: (§3)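 Male albino mice (20–25 g, N = 10) were dosed sc in water containing 0.1% sodium metabisulfite and scored for stereotyped sniffing and biting. Dose range runs from the threshold dose to the dose giving maximal response, in mg/kg sc.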

Mus musculus [7] = assay: Dopaminergic activity in albino mouse assessed as induction of ipsilateral circling behavior up to 10 mg/kg, sc; assay type: functional, organism-based; parameters: dose 10 mg/kg
Procedure, shortened: (§4)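 Male albino mice (30–35 g) received a unilateral caudate-putamen electrolesion (1.5 mA, 15 s) and 14 days of recovery. Only mice circling ≥7 ipsilateral revolutions/2 min after apomorphine HCl 1.0 mg/kg sc were kept, with a further 7 days of recovery. After sc dosing, complete revolutions in one direction were counted manually. Lesion sites were verified afterwards.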

Mus musculus [8] = assay: Dopaminergic activity in albino mouse assessed as induction of climbing behavior up to 10 mg/kg, sc; assay type: functional, organism-based; parameters: dose 10 mg/kg
Procedure, shortened: (§5)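 Male albino mice (20–25 g, N = 10) were dosed sc in water with 0.1% sodium metabisulfite and placed in wire-mesh-lined cages. A mouse counted as climbing when holding the wire with all four paws. Measures: climbing index (% time climbing in the 30 min after the first climb) and maximum single-climb time. Doses run from threshold to maximal response.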

Rattus norvegicus [9] = assay: Dopaminergic activity in Sprague-Dawley rat assessed as stereotyped behavior characterized by continous sniffing up to 12.5 to 50 ug administered into nucleus accumbens; assay type: functional, organism-based; procedure, shortened: as §1
Rattus norvegicus [10] = assay: Dopaminergic activity in Sprague-Dawley rat assessed as hyperactivity up to 6.25 to 50 ug administered into nucleus accumbens; assay type: functional, organism-based; procedure, shortened: as §1
Canis familiaris [11] = assay: Emetic activity in sc dosed dogs assessed as frequency of vomiting for 1 hr; assay type: functional; details: Canis lupus familiaris
Procedure, shortened: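 At least five dogs per compound were dosed sc, with doses spaced at 0.3 log intervals. Vomiting frequency was recorded over 1 h.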

[12] = Induction of pecking activity in pigeons assessed as counts for 1 hr; assay type: functional; details: Columbidae
Procedure, shortened: (§6)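 Pigeons were dosed im, with doses spaced at 0.3 log intervals, and pecks were counted over 1 h. Pecking after 1.63 µmol apomorphine hydrochloride was taken as the 100% response.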

Mus musculus [13] = assay: Dopaminergic activity in albino mouse assessed as induction of climbing behavior at 0.5 to 1.5 mg/kg, sc; assay type: functional, organism-based
Procedure, shortened: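 Male albino mice (20-25 g, N = 10) received agents sc in water with 0.1% sodium metabisulfite. They were placed in perspex cages lined with wire mesh and counted as climbing when holding the wire with all four paws. Read-outs were climbing index (% time climbing in the 30 min after the first climb) and maximum single-climb time. Range given is threshold to maximal dose.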

Rattus norvegicus [14] = assay: Dopaminergic activity in Sprague-Dawley rat assessed as stereotyped behavior characterized by sniffing and biting at 0.5 to 2 mg/kg, sc; assay type: functional, organism-based
Procedure, shortened: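 Male Sprague-Dawley rats in groups of 10 received agents sc, dissolved in distilled water containing 0.1% sodium metabisulfite, and were scored for stereotyped sniffing and biting. Testing ran 08:00-18:00 h in sound-proofed rooms at 21 ± 2 °C. The reported range runs from the threshold dose to the dose producing the maximum attainable response, in mg/kg sc.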

Mus musculus [15] = assay: Dopaminergic activity in albino mouse assessed as stereotyped behavior characterized by sniffing and biting at 1.5 to 4 mg/kg, sc; assay type: functional, organism-based
Mus musculus [16] = assay: Dopaminergic activity in albino mouse assessed as induction of ipsilateral circling behavior at 0.25 to 1 mg/kg, sc; assay type: functional, organism-based
Procedure, shortened: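 Mice received a unilateral caudate-putamen electrolesion (1.5 mA, 15 s). After 14 days they were screened with apomorphine HCl 1.0 mg/kg sc, and animals circling ≥7 ipsilateral revolutions/2 min were kept. After 7 days' recovery, agents were given sc and complete one-direction revolutions were counted manually. Lesion sites were verified histologically. Range given is threshold to maximal dose.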

Rattus norvegicus [17] = assay: Dopaminergic activity in Sprague-Dawley rat assessed as stereotyped behavior characterized by sniffing and biting at 1 to 10 mg/kg, sc; assay type: functional, organism-based; procedure, shortened: as §2
Canis familiaris [18] = assay: Emetic activity in sc dosed dogs assessed as frequency of vomiting for 1 hr relative to apomorphine; assay type: functional, Canis lupus familiaris
Felis catus = assay: Inhibition of electrical-stimulation of postganglionic cardioaccelerator nerve in iv dosed cat; assay type: functional; details: read-out: ID50 (the source's name)
Procedure, shortened: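 Cats were anaesthetised with sodium pentobarbital 30 mg/kg and ventilated. The right postganglionic cardioaccelerator nerves were stimulated with bipolar electrodes (2 Hz, 5 ms pulses, supramaximal voltage, 20–30 s trains), and heart rate was read by cardiotachometer. Doses were spaced at 0.48 log intervals, and the dose inhibiting positive chronotropic responses by 50% was calculated.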

Rattus norvegicus [19] = assay: Dopaminergic activity in Sprague-Dawley rat assessed as hyperactivity behavior administered into nucleus caudate-putamen measured up to 25 ug from 30 to 45 mins to persisted up to 5 to 6 hrs; assay type: functional, organism-based; procedure, shortened: as §1
Rattus norvegicus [20] = assay: Dopaminergic activity in Sprague-Dawley rat assessed as stereotypic behavior administered into caudate-putamen measured up to 25 ug from 5 to 15 mins to persisted up to 5 to 6 hrs; assay type: functional, organism-based; procedure, shortened: as §1
Rattus norvegicus [21] = assay: Dopaminergic activity in Sprague-Dawley rat assessed as biting behavior up to 50 ug administered into nucleus accumbens; assay type: functional, organism-based; procedure, shortened: as §1
Mus musculus [22] = assay: Dopaminergic activity in albino mouse assessed as induction of climbing behavior at 0.025 to 1 mg/kg, sc after 120 mins; assay type: functional, organism-based; procedure, shortened: as §5
Rattus norvegicus [23] = assay: Dopaminergic activity in Sprague-Dawley rat assessed as stereotyped behavior characterized by sniffing and biting at 0.025 to 0.05 mg/kg, sc; assay type: functional, organism-based; procedure, shortened: as §2
Mus musculus [24] = assay: Dopaminergic activity in albino mouse assessed as induction of ipsilateral circling behavior at 0.5 to 2 mg/kg, sc; assay type: functional, organism-based; procedure, shortened: as §4
[25] = Induction of pecking activity in pigeons assessed as counts for 1 hr relative to apomorphine; assay type: functional, Columbidae; procedure, shortened: as §6
Mus musculus [26] = assay: Dopaminergic activity in albino mouse assessed as induction of ipsilateral circling behavior at 0.5 to 2 mg/kg, sc after 120 mins; assay type: functional, organism-based; procedure, shortened: as §4
Mus musculus [27] = assay: Dopaminergic activity in sc dosed albino mouse assessed as induction of ipsilateral circling behavior; assay type: functional, organism-based; procedure, shortened: as §4
Mus musculus [28] = assay: Dopaminergic activity in albino mouse assessed as induction of climbing behavior at 0.025 to 1 mg/kg, sc; assay type: functional, organism-based; procedure, shortened: as §5
Mus musculus [29] = assay: Dopaminergic activity in albino mouse assessed as stereotyped behavior characterized by sniffing and biting at 1 to 2 mg/kg, sc; assay type: functional, organism-based; procedure, shortened: as §3
Rattus norvegicus [30] = assay: Dopaminergic activity in Sprague-Dawley rat assessed as stereotyped behavior characterized by periodic biting associated with sniffing administered into nucleus accumbens; assay type: functional, organism-based; procedure, shortened: as §1
Rattus norvegicus [31] = assay: Dopaminergic activity in Sprague-Dawley rat assessed as locomotor and stereotypic behavior administered into nucleus accumbens measured up to 25 ug from 5 to 15 mins to persisted up to 5 to 6 hrs; assay type: functional, organism-based; procedure, shortened: as §1
Mus musculus [32] = assay: Dopaminergic activity in albino mouse assessed as induction of climbing behavior at 0.5 mg/kg, sc up to 30 mins; assay type: functional; details: route subcutaneous; procedure, shortened: as §5
Mus musculus [33] = assay: Dopaminergic activity in albino mouse assessed as stereotyped behavior characterized by sniffing and biting at 0.05 to 1 mg/kg, sc; assay type: functional, organism-based; procedure, shortened: as §3
Mus musculus [34] = assay: Dopaminergic activity in albino mouse assessed as induction of ipsilateral circling behavior at 0.05 to 0.5 mg/kg, sc after 120 mins; assay type: functional, organism-based; procedure, shortened: as §4
Mus musculus [35] = assay: Dopaminergic activity in albino mouse assessed as induction of ipsilateral circling behavior at 0.05 to 0.5 mg/kg, sc; assay type: functional, organism-based; procedure, shortened: as §4
Mus musculus [36] = assay: Dopaminergic activity in albino mouse assessed as induction of climbing behavior at 0.1 to 0.5 mg/kg, sc after 120 mins; assay type: functional, organism-based; procedure, shortened: as §5
Mus musculus [37] = assay: Dopaminergic activity in albino mouse assessed as induction of climbing behavior at 0.1 to 0.5 mg/kg, sc; assay type: functional, organism-based; procedure, shortened: as §5

Structure (SMILES) | Activity (Rattus norvegicus [1]) | Activity (Rattus norvegicus [2]) | Activity (Rattus norvegicus [3]) | Activity (Rattus norvegicus [4]) | Activity (Rattus norvegicus [5]) | Activity (Mus musculus [6]) | Activity (Mus musculus [7]) | Activity (Mus musculus [8]) | Activity (Rattus norvegicus [9]) | Activity (Rattus norvegicus [10]) | fold change (FC) (Canis familiaris [18]) | ED50 (Felis catus) [µmol/kg] | Activity (Rattus norvegicus [19]) | Activity (Rattus norvegicus [20]) | other results
CCCN1CCC[C@@H]2c3ccc(O)c(O)c3CC[C@@H]21 (relative stereo) | Active | inactive | inactive | Active | inactive | inactive | inactive | inactive | inactive | inactive |  |  |  |  | 
CN1CCc2cccc3c2[C@H]1Cc1ccc(O)c(O)c1-3 [APOMORPHINE HYDROCHLORIDE] |  |  |  |  |  |  |  |  |  |  |  |  |  |  | ED50 (Canis familiaris [11]): 0.14 µmol/kg; ED50 [12]: 0.77 µmol/kg
CN1CCc2cccc3c2[C@H]1Cc1ccc(O)c(O)c1-3 |  |  |  |  |  |  |  |  |  |  |  |  |  |  | Activity (Mus musculus [13]): Active; Activity (Rattus norvegicus [14]): Active; Activity (Mus musculus [15]): Active; Activity (Mus musculus [16]): Active
Oc1ccc2c(c1O)CC[C@H]1NCCC[C@H]21 (relative stereo) | Active | Active | Active | Active |  | inactive | inactive | inactive | inactive | inactive | 4.5 | 0.0007 |  |  | Activity (Rattus norvegicus [17]): Active
CN1CCc2cccc3c2[C@H]1Cc1ccc(O)c(O)c1-3 [APOMORPHINE] |  |  |  |  |  |  |  |  |  |  |  | 0.019 |  |  | 
Oc1ccc2c(c1O)CC[C@@H]1NCCC[C@H]21 (relative stereo) | Active | inactive | inactive | Active | inactive | inactive | inactive | inactive | inactive | inactive | 0.024 | 0.027 |  |  | 
NCCc1ccc(O)c(O)c1 |  |  |  |  |  |  |  |  | Active | Active |  |  | Active | Active | Activity (Rattus norvegicus [21]): inactive
CCN1CCC[C@@H]2c3ccc(O)c(O)c3CC[C@@H]21 (relative stereo) | Active |  | Active | Active | inactive | inactive | inactive | inactive | Active | Active | 0.053 |  |  |  | 
CCN1CCC[C@@H]2c3ccc(O)c(O)c3CC[C@H]21 (relative stereo) |  | Active | Active |  |  |  |  |  |  | inactive | 4.9 | 0.0005 | Active | Active | Activity (Mus musculus [22]): Active; Activity (Rattus norvegicus [23]): Active; Activity (Mus musculus [24]): Active; fold change (FC) [25]: 0.39; Activity (Mus musculus [26]): Active; Activity (Rattus norvegicus [21]): Active; Activity (Mus musculus [27]): Dose-dependent effect; Activity (Mus musculus [28]): Active; Activity (Mus musculus [29]): Active
CCCN1CCC[C@@H]2c3ccc(O)c(O)c3CC[C@H]21 (relative stereo) |  | Active | Active |  |  |  |  |  |  | Active | 2.7 | 0.0003 | Active | Active | Activity (Rattus norvegicus [30]): Active; Activity (Rattus norvegicus [23]): Active; Activity (Rattus norvegicus [31]): Active; Activity (Mus musculus [32]): >90%; fold change (FC) [25]: 0.32; Activity (Mus musculus [33]): Active; Activity (Mus musculus [34]): Active; Activity (Mus musculus [35]): Active; Activity (Mus musculus [36]): Active; Activity (Mus musculus [37]): Active; Activity (Mus musculus [27]): Dose-dependent effect
